Measured values as given in publication PMC5776616 (Experimental and Therapeutic Medicine, 2017).
Where no end group is shown, it is not given here.

What was measured:
[1] = tested on: multi-species biofilm of luc-ldh reporter strain of S. mutans, S. gordonii ATCC-10558 and S. sanguis ATCC-49295; test: Multi-species biofilm; type: cell-based; conditions: for growth of S. gordonii and S. sanguis in multi-species biofilm: 5 min after treatment, peptide 128 µg/ml; for relative strength of effect on S. mutans in multi-species biofilm (ranking): order in words: strongest effects, followed by, then, Fig. 2B
Outline: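 Mid-log cultures were adjusted to 1×10^7 CFU/ml in BHI with 0.5% sucrose (S. mutans luc-ldh reporter), 0.5% glucose (S. gordonii) or 0.5% mannose (S. sanguis). Wells were spun and grown anaerobically 4 h at 37°C into biofilm. Peptide in PBS was added at a final 128 µg/ml, then replaced with sugar-containing BHI. OD600 was read at 5–120 min, and S. mutans RLU after adding 1 mM D-luciferin. Groups were compared by one-way ANOVA.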

[2] = tested on: S. mutans UA 159; test: MIC by broth microdilution, planktonic S. mutans UA159; type: cell-based, Streptococcus mutans; conditions: for MICs against the S. mutans strains: range over both S. mutans strains (UA159 and GS-5); for increase of antibacterial activity against S. mutans compared with hLF1-11 alone: planktonic S. mutans, from MICs
Outline: (§1)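 Strains were grown anaerobically overnight in BHI at 37°C, diluted 1:20 and grown anaerobically 2.5 h to mid-log phase. Two-fold serial peptide dilutions in BHI were set up in 96-well round-bottom plates, and the final inoculum was 1×10^5 CFU/ml. The MIC was reported as the median of at least three independent experiments.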

[3] = tested on: S. sanguis ATCC-49295; test: MIC by broth microdilution, planktonic S. sanguis; type: cell-based, Streptococcus sanguis
Outline: as §1

[4] = tested on: S. gordonii ATCC-10558; test: MIC by broth microdilution, planktonic S. gordonii; type: cell-based, Streptococcus gordonii
Outline: as §1

[5] = tested on: S. mutans UA 159; test: Differential protein expression; type: cell-based, Streptococcus mutans
Outline: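 Mid-log S. mutans UA 159 (BHI, anaerobic, 1×10^6 CFU/ml) was exposed to test peptide at 20 µg/ml or an equal volume of sterile water, anaerobically at 37°C for 1 h. Cells were pelleted at 4°C and lysed with lysozyme plus protease inhibitors, on ice with sonication. Protein was cleaned, quantified and CyDye minimal-labelled. Spots were identified by positive-ion reflection MALDI-TOF-MS over m/z 700–4,000.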

[6] = S. mutans UA 159, C11H 20 µg/ml 1 h vs water control, gi|24379038

Sequence	growth of S. gordonii and S. sanguis in multi-species biofilm [1]	MICs against the S. mutans strains ([2]; planktonic)	relative strength of effect on S. mutans in multi-species biofilm (ranking) [1]	increase of antibacterial activity against S. mutans compared with hLF1-11 alone [2]	also measured
GRRRRSVQWCA [hLF1-11, reference compound]	not affected	37.33 to 48.00 µg/mL	–	–	–
LSTFFRLFN [C12]	not affected	–	–	–	MIC against S. sanguis [3]: > 256 µg/mL; MIC against S. gordonii [4]: > 256 µg/mL; MIC against S. mutans ([2]; planktonic): > 256 µg/mL
LSTFFRLFNGRRRRSVQWCA [C12H]	not affected	10.67 to 13.33 µg/mL	strongest effects	3–4 times	–
LSTFFRLFNRSFTQGRRRRSVQWCA [C14H]	not affected	10.67 to 13.33 µg/mL	–	3–4 times	–
STFFRLFNRSFTQGRRRRSVQWCA [C13H]	not affected	10.67 to 13.33 µg/mL	–	3–4 times	–
TFFRLFNRGRRRRSVQWCA [C8H]	not affected	10.67 to 13.33 µg/mL	then	3–4 times	–
TFFRLFNRSFTGRRRRSVQWCA [C11H]	not affected	10.67 to 13.33 µg/mL	strongest effects	3–4 times	Average ration: Heat shock protein GrpE (HSP-70 cofactor) (master no. 1781) ([5]; S. mutans UA 159, C11H 20 µg/ml 1 h vs water control, gi|24378605): −4.2; Average ration: NAD synthetase (master no. 1628) ([5]; S. mutans UA 159, C11H 20 µg/ml 1 h vs water control, gi|24378953): −4.12; Average ration: Putative cell division A protein DivIV (master no. 1355) [5, 6]: −8; Average ration: Putative cell division protein DivIVA (master no. 1327) [5, 6]: −11.09; Average ration: Putative cell division protein DivIVA (master no. 1341) [5, 6]: −5.58; Average ration: Putative 40K cell wall protein precursor (master no. 654) ([5]; S. mutans UA 159, C11H 20 µg/ml 1 h vs water control, gi|24379086): −4.75; Average ration: Branch ed-chain amino acid aminotransferase (master no. 1241) ([5]; S. mutans UA 159, C11H 20 µg/ml 1 h vs water control, gi|24379628): −5.4; Average ration: Orotate phosphoribo-syltransferase (master no. 2141) ([5]; S. mutans UA 159, C11H 20 µg/ml 1 h vs water control, gi|24379645): −4.63; Average ration: Putative dTDP-4-keto-L-rhamnose reductase (master no. 2068) ([5]; S. mutans UA 159, C11H 20 µg/ml 1 h vs water control, gi|24379857): −5.54; Average ration: Ribosome recycling factor (master no. 2072) ([5]; S. mutans UA 159, C11H 20 µg/ml 1 h vs water control, gi|24380004): −4.7; Average ration: Hypothetical protein SMU.1716c (master no. 2188) ([5]; S. mutans UA 159, C11H 20 µg/ml 1 h vs water control, gi|24380090): −6.14; Average ration: Putative trans-2-enoyl-ACP reductase (master no. 1551) ([5]; S. mutans UA 159, C11H 20 µg/ml 1 h vs water control, gi|24380114): −4.34; Average ration: Hypothetical protein SMU.1760c (master no. 1506) ([5]; S. mutans UA 159, C11H 20 µg/ml 1 h vs water control, gi|24380128): −5.93; Average ration: Hypothetical protein SMU.1789c (master no. 1576) ([5]; S. mutans UA 159, C11H 20 µg/ml 1 h vs water control, gi|24380155): −6.04; Average ration: Elongation factor P (master no. 2035) ([5]; S. mutans UA 159, C11H 20 µg/ml 1 h vs water control, gi|24380208): −4.19; Average ration: Single-strand DNA-binding protein (master no. 2334) ([5]; S. mutans UA 159, C11H 20 µg/ml 1 h vs water control, gi|24380219): −5.37; Average ration: Inositol-5 monophosphate dehydrogenase (master no. 824) ([5]; S. mutans UA 159, C11H 20 µg/ml 1 h vs water control, gi|24380485): −12.84; 21 protein spots with a mean change ratio of 1.5 ([5]; S. mutans UA 159, C11H 20 µg/ml, 1 h): downregulated
